Results taken from ChEMBL document CHEMBL3853291, “Polycyclic Polyprenylated Derivatives from Hypericum uralum: Neuroprotective Effects and Antidepressant-like Activity of Uralodin A” (2016).

Tests used:
PC-12 [1] = assay: Neuroprotective activity against corticosterone-induced cell injury in rat PC12 cells assessed as cell viability at 10 uM after 48 hrs by MTT assay (reference value: 55.6 +/- 0.87%); format: functional; conditions: PC-12, 48 h, read-out: Activity
PC-12 [2] = assay: Neuroprotective activity against corticosterone-induced cell injury in rat PC12 cells assessed as cell viability at 3 uM after 48 hrs by MTT assay (reference value: 55.6 +/- 0.87%); format: functional; conditions: PC-12, 48 h, read-out: Activity
PC-12 [3] = assay: Neuroprotective activity against corticosterone-induced cell injury in rat PC12 cells assessed as cell viability at 1 uM after 48 hrs by MTT assay (reference value: 55.6 +/- 0.87%); format: functional; conditions: PC-12, 48 h, read-out: Activity
PC-12 [4] = assay: Neuroprotective activity against corticosterone-induced cell injury in rat PC12 cells assessed as cell viability at 0.3 uM after 48 hrs by MTT assay (reference value: 55.6 +/- 0.87%); format: functional; conditions: PC-12, 48 h, read-out: Activity
PC-12 [5] = assay: Neuroprotective activity against corticosterone-induced cell injury in rat PC12 cells assessed as cell viability at 0.1 uM after 48 hrs by MTT assay (reference value: 55.6 +/- 0.87%); format: functional; conditions: PC-12, 48 h, read-out: Activity
[6] = Antidepressant-like activity in LPS-induced ICR mouse assessed as decrease in immobility time at 25 mg/kg, ig qd for 5 days followed by LPS stimulation on 5th day injected 30 mins post last dose measured 24 hrs after stimulation monitored for last 4 mins by tail suspension test relative to control; format: functional, organism-based; set-up: scale not given: the % may be the effect or the level left
How it was run: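 Male ICR mice (18−22 g), n = 12 per group, given drug in 0.03% CMC-Na intragastrically once daily for 5 days. LPS 0.5 mg/kg i.p. 30 min after the last dose, with the test 24 h later. Mice visually and acoustically isolated, taped ~1 cm from the tail tip, hung 50 cm above the floor for 6 min. Passive motionless hanging timed over the last 4 min; mean ± SD.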

[7] = Antidepressant-like activity in LPS-induced ICR mouse assessed as decrease in immobility time at 25 mg/kg, ig qd for 5 days followed by LPS stimulation on 5th day injected 30 mins post last dose measured 24 hrs after stimulation monitored for last 4 mins by forced swim test relative to control; format: functional, organism-based; set-up: scale not given: the % may be the effect or the level left
How it was run: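 Male ICR mice (18−22 g), 12 per group. Drug suspended in 0.03% CMC-Na and given intragastrically once daily for 5 days. LPS 0.5 mg/kg i.p. 30 min after the day-5 dose, with testing 24 h later. Mice swim 6 min at 25 ± 1 °C in a cylinder (20 cm high, 14 cm diameter, 10 cm water). Floating immobility scored over the last 4 min; mean ± SD.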

[8] = Antidepressant-like activity in LPS-induced ICR mouse assessed as decrease in immobility time at 13 mg/kg, ig qd for 5 days followed by LPS stimulation on 5th day injected 30 mins post last dose measured 24 hrs after stimulation monitored for last 4 mins by forced swim test relative to control; format: functional, organism-based; set-up: scale not given: the % may be the effect or the level left
How it was run: (§1)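 Male ICR mice (18−22 g), n = 12 per group. Dosed intragastrically once daily for 5 days as a suspension in 0.03% CMC-Na. On day 5, LPS 0.5 mg/kg i.p. was given 30 min after dosing. Tests were run 24 h after LPS. FST used a 20 × 14 cm cylinder with 10 cm water at 25 ± 1 °C, 6 min swim. TST suspended mice 50 cm high by the tail tape for 6 min. Immobility was scored over the last 4 min.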

[9] = Antidepressant-like activity in LPS-induced ICR mouse assessed as decrease in immobility time at 26 mg/kg, ig qd for 5 days followed by LPS stimulation on 5th day injected 30 mins post last dose measured 24 hrs after stimulation monitored for last 4 mins by forced swim test relative to control; format: functional, organism-based; set-up: scale not given: the % may be the effect or the level left; how it was run: as §1
[10] = Antidepressant-like activity in LPS-induced ICR mouse assessed as decrease in immobility time at 13 mg/kg, ig qd for 5 days followed by LPS stimulation on 5th day injected 30 mins post last dose measured 24 hrs after stimulation monitored for last 4 mins by tail suspension test relative to control; format: functional, organism-based; set-up: scale not given: the % may be the effect or the level left; how it was run: as §1
[11] = Antidepressant-like activity in LPS-induced ICR mouse assessed as decrease in immobility time at 26 mg/kg, ig qd for 5 days followed by LPS stimulation on 5th day injected 30 mins post last dose measured 24 hrs after stimulation monitored for last 4 mins by tail suspension relative to control; format: functional, organism-based; set-up: scale not given: the % may be the effect or the level left; how it was run: as §1

Row | Compound | viability at 10 µM (PC-12 [1]) [%] | viability at 3 µM (PC-12 [2]) [%] | viability at 1 µM (PC-12 [3]) [%] | viability at 0.3 µM (PC-12 [4]) [%] | viability at 0.1 µM (PC-12 [5]) [%] | Activity [6] [%] | Activity [7] [%] | Activity [8] [%] | Activity [9] [%] | Activity [10] [%] | Activity [11] [%]
1 | CC(C)=CCC[C@]1(C)[C@@H](CC=C(C)C)C[C@@]2(CC=C(C)C)C(=O)[C@]1(C(=O)c1ccccc1)C(=O)C1=C2O[C@@H](C(C)(C)O)C1 | 75.9 | 72.9 | 74.7 | 56.6 | 55.6 | – | – | – | – | – | –
2 | CC(C)=CCC1=C2O[C@H](C(C)(C)O)CC[C@]3(C)[C@@H](CC=C(C)C)C[C@](CC=C(C)C)(C1=O)C(=O)[C@]23C(=O)c1ccccc1 | 84.2 | 81.6 | 83.5 | 82.7 | 83.4 | – | – | – | – | – | –
3 | CC(C)=CCC[C@]1(C)[C@@H](CC=C(C)C)C[C@@]2(CC=C(C)C)C(=O)[C@]1(C(=O)c1ccccc1)C(=O)C1=C2O[C@H](C(C)(C)O)C1 | 57 | 74.4 | 72.2 | 77.7 | 69.9 | – | – | – | – | – | –
4 | CC(C)=CCC[C@]1(C)[C@@H](CC=C(C)C)C[C@]2(C[C@H](O)C(C)(C)O)C(=O)C3=C(OC(C)(C)[C@@H](O)C3)[C@@]1(C(=O)c1ccccc1)C2=O | 80.9 | 72.5 | 78.5 | 77.7 | 77.9 | – | – | – | – | – | –
5 | CC(C)=CCC[C@]1(C)[C@@H](CC=C(C)C)C[C@]23C[C@H](C(C)(C)O)OC2=C(CC=C(C)C)C(=O)[C@@]1(C(=O)c1ccccc1)C3=O | 86.6 | 78 | 68.1 | 72.8 | 82.9 | – | – | – | – | – | –
6 | CC(C)=CCC1=C2O[C@H](C(C)(C)O)CC[C@]3(C)[C@@H](C[C@H](O)C(C)(C)O)C[C@](CC=C(C)C)(C1=O)C(=O)[C@]23C(=O)C(C)C | 72.9 | 90.7 | 93.5 | 84.4 | 91.7 | – | – | – | – | – | –
7 | CNCCC(Oc1ccc(C(F)(F)F)cc1)c1ccccc1 (stereo unspecified) [FLUOXETINE] | 69.6 | 59.1 | 70.1 | 66.2 | 77.7 | 23.1 | 33.7 | – | – | – | –
8 | CC(C)=CCC[C@]1(C)[C@@H](CC=C(C)C)C[C@]2(CC=C(C)C)C(=O)C(C(=O)c3ccccc3)=C3O[C@@H](C(C)(C)O)C[C@@]31C2=O | 68.1 | 77.7 | 78.5 | 72.9 | 78.6 | – | – | – | – | – | –
9 | CC(C)=CCC[C@]1(C)[C@@H](CC=C(C)C)C[C@]2(C[C@H](O)C(C)(C)O)C(=O)C(C(=O)C(C)C)=C3O[C@H](C(C)(C)O)C[C@@]31C2=O | 71.5 | 76.5 | 81.1 | 80 | 72.3 | – | – | – | – | – | –
10 | CC(C)=CCC[C@]1(C)[C@@H](CC=C(C)C)C[C@]2(CC=C(C)C)C(=O)C3=C(OC(C)(C)[C@@H](O)C3)[C@@]1(C(=O)c1ccccc1)C2=O | 65.9 | 69 | 77.6 | 80.8 | 70 | – | – | – | – | – | –
11 | CC(C)=CCC[C@]1(C)[C@@H](CC=C(C)C)C[C@]23C[C@@H](C(C)(C)O)OC2=C(CC=C(C)C)C(=O)[C@@]1(C(=O)c1ccccc1)C3=O | 85.3 | 90.2 | 85.9 | 87.1 | 85.7 | – | – | 21.4 | 28.1 | 6.6 | 12.6
12 | CC(C)=CCC[C@]1(C)[C@@H](CC=C(C)C)C[C@]2(CC=C(C)C)C(=O)C(C(=O)c3ccccc3)=C3O[C@H](C(C)(C)O)C[C@@]31C2=O | 74.1 | 81.1 | 76.6 | 81.8 | 76.7 | – | – | – | – | – | –
13 | CC(C)=CCC[C@]1(C)[C@@H](CC=C(C)C)C[C@]2(CC=C(C)C)C(=O)C3=C(OC(C)(C)[C@H](O)C3)[C@@]1(C(=O)C(C)C)C2=O | 75.1 | 91.5 | 81.8 | 61.4 | 80.3 | – | – | – | – | – | –
14 | CC(C)=CCC[C@]1(C)[C@@H](CC=C(C)C)C[C@]23C[C@@H](C(C)(C)O)OC2=C(CC=C(C)C)C(=O)[C@@]1(C(=O)C(C)C)C3=O | 85.2 | 77.7 | 79.7 | 79.9 | 77.2 | – | – | – | – | – | –
15 | CC(C)=CCC[C@]1(C)[C@H](CC=C(C)C)C[C@]2(CC=C(C)C)C(=O)C(C(=O)C(C)C)=C3O[C@@H](C(C)(C)O)C[C@@]31C2=O | 61 | 63.8 | 77 | 68.1 | 80.9 | – | – | – | – | – | –
16 | CC(C)=CCC1=C2O[C@H](C(C)(C)O)CC[C@]3(C)[C@@H](CC=C(C)C)C[C@](C[C@H](O)C(C)(C)O)(C1=O)C(=O)[C@]23C(=O)c1ccccc1 | 53.2 | 59.7 | 65 | 57.5 | 55.9 | – | – | – | – | – | –
17 | CC(C)=CCC[C@]1(C)[C@@H](CC=C(C)C)C[C@]2(CC=C(C)C)C(=O)C3=C(OC(C)(C)[C@H](O)C3)[C@@]1(C(=O)c1ccccc1)C2=O | 68.9 | 82.2 | 86.3 | 86.8 | 78.6 | – | – | – | – | – | –
